Here are results for 49 molecules from ChEMBL document CHEMBL4368874, “Synthesis, biological evaluation, and structure activity relationship (SAR) study of pyrrolidine amide derivatives as N-acylethanolamine acid amidase (NAAA) inhibitors” (Medchemcomm, 2019).

Usually IC50 stands for the point on the concentration scale where inhibition reaches its midpoint. By Km is commonly meant the substrate concentration at which the rate is half of its maximum. What is called inhibition is the share of the control response that was lost under treatment. Low values mean little suppression, high ones strong suppression. A word on the Vmax: it is the rate approached at saturating substrate.

The labels stand for the following.
T1: N-acylethanolamine-hydrolyzing acid amidase (Rattus norvegicus, UniProt Q5KTC7)
T1 sequence (Q5KTC7 whole entry): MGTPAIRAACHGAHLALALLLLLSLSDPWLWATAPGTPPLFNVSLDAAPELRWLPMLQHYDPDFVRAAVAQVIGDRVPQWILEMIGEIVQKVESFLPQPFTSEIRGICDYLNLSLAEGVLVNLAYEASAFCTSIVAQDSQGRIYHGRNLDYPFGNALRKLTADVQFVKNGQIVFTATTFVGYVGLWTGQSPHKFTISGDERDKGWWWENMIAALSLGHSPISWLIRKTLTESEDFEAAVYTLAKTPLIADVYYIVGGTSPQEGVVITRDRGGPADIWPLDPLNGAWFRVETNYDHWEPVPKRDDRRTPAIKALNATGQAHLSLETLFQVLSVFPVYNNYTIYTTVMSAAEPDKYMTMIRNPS

T2: Fatty-acid amide hydrolase 1 (Rattus norvegicus, UniProt P97612)
T2 sequence (P97612 whole entry): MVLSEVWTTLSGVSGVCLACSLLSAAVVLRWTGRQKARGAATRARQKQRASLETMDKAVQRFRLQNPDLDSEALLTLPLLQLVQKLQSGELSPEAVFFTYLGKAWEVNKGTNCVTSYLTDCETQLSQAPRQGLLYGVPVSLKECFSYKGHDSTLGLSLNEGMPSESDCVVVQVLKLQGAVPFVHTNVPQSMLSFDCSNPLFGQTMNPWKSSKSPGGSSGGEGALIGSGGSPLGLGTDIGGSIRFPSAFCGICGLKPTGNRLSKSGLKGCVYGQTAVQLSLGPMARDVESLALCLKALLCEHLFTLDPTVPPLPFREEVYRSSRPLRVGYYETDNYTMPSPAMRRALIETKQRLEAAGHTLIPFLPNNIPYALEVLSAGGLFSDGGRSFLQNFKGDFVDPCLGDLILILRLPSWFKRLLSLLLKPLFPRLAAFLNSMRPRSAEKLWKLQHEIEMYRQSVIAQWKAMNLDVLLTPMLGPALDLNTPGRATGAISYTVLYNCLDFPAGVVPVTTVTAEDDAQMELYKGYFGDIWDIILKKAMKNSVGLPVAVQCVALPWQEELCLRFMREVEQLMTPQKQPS

T3: Acid ceramidase (Rattus norvegicus) (UniProt Q6P7S1)
T3 sequence (whole entry): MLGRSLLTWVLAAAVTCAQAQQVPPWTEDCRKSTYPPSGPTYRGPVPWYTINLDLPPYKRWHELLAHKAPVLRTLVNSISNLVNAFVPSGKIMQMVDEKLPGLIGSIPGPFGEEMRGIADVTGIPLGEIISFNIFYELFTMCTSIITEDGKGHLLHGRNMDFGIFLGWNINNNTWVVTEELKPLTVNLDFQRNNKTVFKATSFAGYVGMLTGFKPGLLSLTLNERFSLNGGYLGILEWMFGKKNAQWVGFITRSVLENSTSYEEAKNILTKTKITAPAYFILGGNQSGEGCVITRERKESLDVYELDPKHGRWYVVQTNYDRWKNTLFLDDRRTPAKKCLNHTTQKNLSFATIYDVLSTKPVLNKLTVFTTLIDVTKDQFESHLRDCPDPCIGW

B1: N-acylethanolamine-hydrolyzing acid amidase (Rattus norvegicus), Q5KTC7 (protein)
chain: T1 sequence (Q5KTC7 whole entry)

In the first data set the target is T1, N-acylethanolamine-hydrolyzing acid amidase. Nature of the data set: Inhibition of rat NAAA expressed in HEK293 cells using heptadecenoylethanolamide as substrate after 30 mins HPLC-MS/MS analysis.
Settings: not given
A digest of the protocol:
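Enzyme source: HEK293 cells stably overexpressing rat NAAA, grown in DMEM/10% FBS with G418. Cells were sonicated in 20 mM Tris-HCl pH 7.5 with 0.32 M sucrose, and the 800 × g supernatant was used. 30 µg protein was incubated with 25 µM heptadecenoylethanolamide for 30 min at 37 °C in 50 mM phosphate pH 4.5 with 0.1% Triton X-100 and 3 mM DTT. Stopped with methanol containing heptadecanoic acid internal standard; remaining substrate measured by HPLC-MS/MS; IC50 from curve fitting.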
Consider `O=C(CCCCc1ccc2c(c1)OCO2)N1CCCC1`, for which the IC50 came out at 5.5 µM.
`COC(=O)c1cccc(CCCCCCC(=O)N2CCCC2)c1`: the IC50 is more than 100 µM.
As to `O=C(CCCCCCc1ccccc1Cl)N1CCCC1`, the IC50 was more than 100 µM.
In the case of `O=C(CCc1ccc(-c2cccc(Cl)c2)cc1)N1CCCC1`, half-maximal inhibition (IC50) required 25.4 µM.
As to `O=C(CCc1ccc(-c2cccs2)cc1)N1CCCC1`, the IC50 was more than 100 µM.
`O=C(CCc1ccc(-c2cccnc2)cc1)N1CCCC1` came in with a half-maximal inhibitory concentration (IC50) of more than 100 µM.
Molecule `O=C(CCCC/C=C/c1cccc(OCc2ccccc2)c1)N1CCCC1` gave a half-inhibitory concentration (IC50) of more than 100 µM.
Same read-out and setting: to `O=C(/C=C/C=C/c1ccc2c(c1)OCO2)N1CCCC1` [TRICHOSTACHINE] belongs 4.1 µM.
Regarding `COc1cccc(CCCCCCC(=O)N2CCCC2)c1`, the IC50 is more than 100 µM.
Turning to `O=C(CCC1CCC(Oc2ccccc2)CC1)N1CCCC1` (stereo not drawn), half-maximal inhibition (IC50) required 2.8 µM.
With `O=C(CCc1ccc(-c2ccsc2)cc1)N1CCCC1`, 2.5 µM corresponded to half-maximal inhibition (IC50).
Same read-out and setting: to `Cc1ccccc1CCCCCCC(=O)N1CCCC1` belongs 68.4 µM; to `O=C(CCCCCCc1cccs1)N1CCCC1`, 14.1 µM.
The molecule `O=C(CCCCCCc1ccccn1)N1CCCC1` showed an IC50 of more than 100 µM.
Same read-out and setting: to `O=C(CCc1ccc(-c2cccc(F)c2)cc1)N1CCCC1` belongs 1.8 µM; to `O=C(CCc1ccc(OC2CCCCC2)cc1)N1CCCC1`, 0.7 µM; to `O=C(CCc1ccc(C2CCCCC2)cc1)N1CCCC1`, 0.5 µM.
In turn, `O=C(CCCCCCc1ccc(F)cc1)N1CCCC1` gave an IC50 of 8 µM.
Consider `Cc1ccccc1-c1ccc(CCC(=O)N2CCCC2)cc1`, for which the 50% inhibitory concentration (IC50) was more than 100 µM.
On the same count and under the same terms, to `O=C(CCc1ccc(-c2ccccn2)cc1)N1CCCC1` belongs more than 100 µM; to `O=C(CCc1ccc(Oc2ccccc2)cc1)N1CCCC1`, more than 100 µM; to `O=C(CCc1ccc(-c2ccc(F)cc2)cc1)N1CCCC1`, 3.4 µM.
In turn, `O=C(CCc1ccc(-c2ccc3c(c2)OCO3)cc1)N1CCCC1` yielded an IC50 of more than 100 µM.
In turn, `O=C(CCCCCCc1cccc(O)c1)N1CCCC1` came in with an IC50 of more than 100 µM.
On the same count and under the same terms, to `O=C(CCc1ccc(-c2ccccc2F)cc1)N1CCCC1` belongs 2.8 µM; to `Cc1ccc(CCCCCCC(=O)N2CCCC2)cc1`, 9.6 µM.
For `Cc1cccc(CCCCCCC(=O)N2CCCC2)c1`, the IC50 was determined as 8.3 µM.
In turn, `O=C(CCc1ccc(-c2ccccc2Cl)cc1)N1CCCC1` displayed an IC50 of more than 100 µM.
In turn, `O=C(CCCCCCc1cccc(Cl)c1)N1CCCC1` came in with an IC50 of 3.7 µM.
Same read-out and setting: to `COC(=O)c1ccc(CCCCCCC(=O)N2CCCC2)cc1` belongs more than 100 µM.
Take `O=C(O)c1ccc(CCCCCCC(=O)N2CCCC2)cc1`: the IC50 was more than 100 µM.
Regarding `Cc1ccc(-c2ccc(CCC(=O)N3CCCC3)cc2)cc1`, the half-maximal inhibitory concentration (IC50) turned out to be 33.2 µM.
`O=C(CCCCCCc1ccc(Cl)cc1)N1CCCC1` came in with a half-inhibitory concentration (IC50) of 34.5 µM.
`O=C(CCCCCCC1CCCCC1)N1CCCC1` yielded a 50% inhibitory concentration (IC50) of 5.7 µM.
Molecule `O=C(CCCCCCc1cccc(F)c1)N1CCCC1` registered an IC50 of 7.3 µM.
For `O=C(CCCCCCc1ccccc1F)N1CCCC1`, the IC50 turned out to be 13.7 µM.
Regarding `O=C(O)c1cccc(CCCCCCC(=O)N2CCCC2)c1`, the half-maximal inhibitory concentration (IC50) is more than 100 µM.
Same read-out and setting: to `O=C(CCCC/C=C/c1ccc(OCc2ccccc2)cc1)N1CCCC1` belongs more than 100 µM; to `CCCc1cccc(CCCCCCC(=O)N2CCCC2)c1`, more than 100 µM; to `COc1ccc(CCCCCCC(=O)N2CCCC2)cc1`, 35.4 µM.
The same measure, in the same setting: to `O=C(CCc1ccc(-c2ccc(Cl)cc2)cc1)N1CCCC1` belongs 48.6 µM; to `O=C(CCCCCCc1ccsc1)N1CCCC1`, 13.2 µM; to `CCCc1ccc(CCCCCCC(=O)N2CCCC2)cc1`, more than 100 µM.
Same read-out and setting: to `O=C(CCC1CCC(c2ccccc2)CC1)N1CCCC1` (stereo not drawn) belongs 0.48 µM.
`Cc1cccc(-c2ccc(CCC(=O)N3CCCC3)cc2)c1`: the IC50 worked out at 16.5 µM.
With `O=C(CCCCCCc1cccnc1)N1CCCC1`, the 50% inhibitory concentration (IC50) was more than 100 µM.
With `O=C(CCCCCCc1ccc(O)cc1)N1CCCC1`, the 50% inhibitory concentration (IC50) was 5.6 µM.

The species entered for another data set is Rattus norvegicus. The experiment in a line: Selectivity ratio of IC50 for rat FAAH expressed in HEK293 cells to IC50 for rat […].
Settings: not given
Format: cell-based.
For `O=C(CCc1ccc(C2CCCCC2)cc1)N1CCCC1`, the Ratio IC50 was more than 200.

For a further data set, the target named is T2, Fatty-acid amide hydrolase 1. Nature of the data set: Inhibition of rat FAAH expressed in HEK293 cells using [3H]AEA as substrate after 30 mins HPLC-MS/MS analysis. Format: cell-based. Conditions: in the assay text read “anandamide” for “[3H]AEA”. A digest of the protocol:
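Lysate supernatant from HEK293 cells overexpressing rat FAAH (sonication in Tris-sucrose, 800 × g spin). 30 µg protein incubated at 37 °C with 25 µM anandamide in 50 mM Tris-HCl pH 8.0 containing 0.05% fatty-acid-free BSA. Quenched with methanol containing heptadecanoic acid internal standard; remaining substrate quantified by HPLC-MS/MS; IC50 by curve fitting.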
The molecule `O=C(CCCCc1ccc2c(c1)OCO2)N1CCCC1` gave an IC50 of 42.8 µM.
`O=C(CCc1ccc(-c2ccccc2)cc1)N1CCCC1`: the IC50 was 91.5 µM.
Consider `O=C(CCC1CCC(Oc2ccccc2)CC1)N1CCCC1` (stereo not drawn), for which the midpoint of inhibition, the IC50, lay at 45.1 µM.
`O=C(CCc1ccc(Oc2ccccc2)cc1)N1CCCC1` returned an IC50 of 120 µM.
On the same count and under the same terms, to `O=C(CCc1ccc(-c2ccc3c(c2)OCO3)cc1)N1CCCC1` belongs 91 µM; to `O=C(CCC1CCC(c2ccccc2)CC1)N1CCCC1` (stereo not drawn), 66 µM.

Compound in another data set: O=C(/C=C/c1ccc(-c2ccccc2)cc1)N1CCCC1
Nature of the data set: Competitive inhibition of rat NAAA expressed in HEK293 cells assessed as substrate Km at 5 uM using heptadecenoylethanolamide as substrate after 30 mins by Michaelis Menten plot analysis (reference value: 207 +/- 16 uM). It counts as cell-based.
Settings: not given
Consider B1, for which the Km turned out to be 322 µM.

In the next data set the target is T3, Acid ceramidase (Rattus norvegicus). Nature of the data set: Inhibition of rat acid ceramidase at 100 uM using N-lauroylceramide as substrate after 30 mins by LC-MS analysis relative to control.
Settings: not given
A digest of the protocol: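 100 µg recombinant rat acid ceramidase incubated for 30 min at 37 °C in 50 mM phosphate pH 5.0 with 0.1% Triton X-100, 3 mM DTT, 100 µM N-lauroylceramide substrate and test compound. Stopped with methanol containing 1 nmol heptadecanoic acid; products analysed by LC/MS.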
`O=C(CCc1ccc(C2CCCCC2)cc1)N1CCCC1` gave an inhibition of less than 10%.

A further data set addresses T2, Fatty-acid amide hydrolase 1. The experiment in a line: Inhibition of rat FAAH expressed in HEK293 cells using anandamide as substrate after 30 mins HPLC-MS/MS analysis.
Settings: not given
`O=C(/C=C/C=C/c1ccc2c(c1)OCO2)N1CCCC1` [TRICHOSTACHINE] showed an IC50 of 61.3 µM.

Compound in another data set: O=C(/C=C/c1ccc(-c2ccccc2)cc1)N1CCCC1
The experiment in a line: Competitive inhibition of rat NAAA expressed in HEK293 cells assessed as substrate Vmax at 5 uM using heptadecenoylethanolamide as substrate after 30 mins by Michaelis Menten plot analysis (reference value: 5.89 +/- 0.12 nmol/min/mg protein). It counts as cell-based.
Settings: not given
Take B1: the Vmax stood at 5.88 nmol/min/mg.
